Results as given in ChEMBL document CHEMBL1140861, “Short antisense oligonucleotides with novel 2'-4' conformationaly restricted nucleoside analogues show improved potency without increased toxicity in animals” (J Med Chem, 2009).
The source made the active and inactive calls. The calls are words filed in the database; no cut-off is given here.

Assays:
Mus musculus [1] = assay: Reduction of PTEN mRNA level in ip dosed BALB/c mouse liver administered twice a week for 3 weeks measured after 72 hrs of last dose; type: functional
How it was run: (§1)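 Male Balb/c mice, 6 weeks old, dosed ip twice weekly for 3 weeks at 0.5, 1.5, 4.7 and 15 mg/kg (two ASOs) or 0.7, 2.3, 7.2 and 23 mg/kg (MOE control); sacrificed 72 h after last dose; ALT, liver PTEN mRNA, liver and spleen weights and body weight gain assessed; ED50 derived; errors as sd.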

Mus musculus [2] = assay: Hepatotoxicity in BALB/c mouse assessed as increase in liver ALT level at 0.5 mg/kg, ip administered twice a week for 3 weeks measured after 72 hrs of last dose; type: toxicity, organism-based; set-up: dose 0.5 mg/kg, route intraperitoneal; conditions: in vivo; how it was run: as §1
Mus musculus [3] = assay: Hepatotoxicity in BALB/c mouse assessed as increase in liver ALT level at 23 mg/kg, ip administered twice a week for 3 weeks measured after 72 hrs of last dose; type: toxicity, organism-based; set-up: dose 23 mg/kg, route intraperitoneal; conditions: in vivo; how it was run: as §1
Mus musculus [4] = assay: Hepatotoxicity in BALB/c mouse assessed as increase in liver ALT level at 7.2 mg/kg, ip administered twice a week for 3 weeks measured after 72 hrs of last dose; type: toxicity, organism-based; set-up: dose 7.2 mg/kg, route intraperitoneal; conditions: in vivo; how it was run: as §1
Mus musculus [5] = assay: Hepatotoxicity in BALB/c mouse assessed as increase in liver ALT level at 2.3 mg/kg, ip administered twice a week for 3 weeks measured after 72 hrs of last dose; type: toxicity, organism-based; set-up: dose 2.3 mg/kg, route intraperitoneal; conditions: in vivo; how it was run: as §1
Mus musculus [6] = assay: Hepatotoxicity in BALB/c mouse assessed as increase in liver ALT level at 1.5 mg/kg, ip administered twice a week for 3 weeks measured after 72 hrs of last dose; type: toxicity, organism-based; set-up: dose 1.5 mg/kg, route intraperitoneal; conditions: in vivo; how it was run: as §1
Mus musculus [7] = assay: Hepatotoxicity in BALB/c mouse assessed as increase in liver ALT level at 4.7 mg/kg, ip administered twice a week for 3 weeks measured after 72 hrs of last dose; type: toxicity, organism-based; set-up: dose 4.7 mg/kg, route intraperitoneal; conditions: in vivo; how it was run: as §1
Mus musculus [8] = assay: Hepatotoxicity in BALB/c mouse assessed as increase in liver ALT level at 15 mg/kg, ip administered twice a week for 3 weeks measured after 72 hrs of last dose; type: toxicity, organism-based; set-up: dose 15 mg/kg, route intraperitoneal; conditions: in vivo; how it was run: as §1
Mus musculus [9] = assay: Hepatotoxicity in BALB/c mouse assessed as increase in liver ALT level at 0.7 mg/kg, ip administered twice a week for 3 weeks measured after 72 hrs of last dose; type: toxicity, organism-based; set-up: dose 0.7 mg/kg, route intraperitoneal; conditions: in vivo; how it was run: as §1
Mus musculus [10] = assay: Toxicity in BALB/c mouse assessed as reduction in body weight at 0.5 mg/kg, ip administered twice a week for 3 weeks measured after 72 hrs of last dose; type: organism-based; set-up: dose 0.5 mg/kg, route intraperitoneal; conditions: in vivo; how it was run: as §1
Mus musculus [11] = assay: Toxicity in BALB/c mouse assessed as reduction in body weight at 1.5 mg/kg, ip administered twice a week for 3 weeks measured after 72 hrs of last dose; type: organism-based; set-up: dose 1.5 mg/kg, route intraperitoneal; conditions: in vivo; how it was run: as §1
Mus musculus [12] = assay: Toxicity in BALB/c mouse assessed as reduction in body weight at 4.7 mg/kg, ip administered twice a week for 3 weeks measured after 72 hrs of last dose; type: organism-based; set-up: dose 4.7 mg/kg, route intraperitoneal; conditions: in vivo; how it was run: as §1
Mus musculus [13] = assay: Toxicity in BALB/c mouse assessed as reduction in body weight at 15 mg/kg, ip administered twice a week for 3 weeks measured after 72 hrs of last dose; type: organism-based; set-up: dose 15 mg/kg, route intraperitoneal; conditions: in vivo; how it was run: as §1
Mus musculus [14] = assay: Hepatotoxicity in BALB/c mouse assessed as increase in liver ALT level at 60 mg/kg, ip after 72 hrs; type: toxicity, organism-based; set-up: dose 60 mg/kg, route intraperitoneal; conditions: in vivo
Mus musculus [15] = species: Mus musculus; assay: Binding affinity to mouse PTEN mRNA assessed as melting temperature
How it was run: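 Tm of ASO–RNA duplex, i.e. melting temperature of the ASO hybridised to its complementary RNA.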

bEND = assay: Reduction in mouse PTEN mRNA level expressed in mouse bEND cells; type: functional, cell-based
How it was run: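 bEND mouse brain endothelial cells transfected with ASO using lipofectin; PTEN mRNA reduction measured over a dose range; IC50 taken from dose-response curves.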

Mus musculus [16] = assay: Reduction of PTEN mRNA level in ip dosed BALB/c mouse liver after 72 hrs; type: functional
Mus musculus [17] = assay: Reduction of PTEN mRNA level in BALB/c mouse liver at 37 mg/kg, ip after 72 hrs; type: functional, organism-based; set-up: dose 37 mg/kg
Mus musculus [18] = assay: Reduction of PTEN mRNA level in BALB/c mouse liver at 60 mg/kg, ip after 72 hrs; type: functional, organism-based; set-up: dose 60 mg/kg
Mus musculus [19] = assay: Reduction of PTEN level in ip dosed BALB/c mouse liver at 37 mg/kg by Western blot analysis; type: functional, organism-based; set-up: dose 37 mg/kg

**Q.** With `COCCO[C@@H]1[C@H](O)[C@@H](COP(O)(=S)O[C@H]2[C@@H](OCCOC)[C@H](n3cc(C)c(=O)[nH]c3=O)O[C@@H]2COP(O)(=S)O[C@H]2[C@@H](OCCOC)[C@H](n3cnc4c(=O)[nH]c(N)nc43)O[C@@H]2COP(O)(=S)O[C@H]2[C@@H](OCCOC)[C@H](n3cc(C)c(N)nc3=O)O[C@@H]2COP(O)(=S)O[C@H]2[C@@H](OCCOC)[C@H](n3cc(C)c(=O)[nH]c3=O)O[C@@H]2COP(O)(=S)O[C@H]2[C@@H](O)[C@H](n3cnc4c(N)ncnc43)O[C@@H]2COP(O)(=S)O[C@H]2[C@@H](O)[C@H](n3cnc4c(=O)[nH]c(N)nc43)O[C@@H]2COP(O)(=S)O[C@H]2[C@@H](O)[C@H](n3cc(C)c(N)nc3=O)O[C@@H]2COP(O)(=S)O[C@H]2[C@@H](O)[C@H](n3cc(C)c(N)nc3=O)O[C@@H]2COP(O)(=S)O[C@H]2C[C@H](n3cc(C)c(=O)[nH]c3=O)O[C@@H]2COP(O)(=S)O[C@H]2[C@@H](O)[C@H](n3cc(C)c(N)nc3=O)O[C@@H]2COP(O)(=S)O[C@H]2C[C@H](n3cc(C)c(=O)[nH]c3=O)O[C@@H]2COP(O)(=S)O[C@H]2[C@@H](O)[C@H](n3cnc4c(=O)[nH]c(N)nc43)O[C@@H]2COP(O)(=S)O[C@H]2[C@@H](O)[C@H](n3cnc4c(=O)[nH]c(N)nc43)O[C@@H]2COP(O)(=S)O[C@H]2[C@@H](O)[C@H](n3cnc4c(N)ncnc43)O[C@@H]2COP(O)(=S)O[C@H]2[C@@H](OCCOC)[C@H](n3cc(C)c(=O)[nH]c3=O)O[C@@H]2COP(O)(=S)O[C@H]2[C@@H](OCCOC)[C@H](n3cc(C)c(=O)[nH]c3=O)O[C@@H]2COP(O)(=S)O[C@H]2[C@@H](OCCOC)[C@H](n3cc(C)c(=O)[nH]c3=O)O[C@@H]2COP(O)(=S)O[C@H]2[C@@H](OCCOC)[C@H](n3cnc4c(=O)[nH]c(N)nc43)O[C@@H]2COP(O)(=S)O[C@H]2[C@@H](OCCOC)[C@H](n3cnc4c(N)ncnc43)O[C@@H]2CO)O[C@H]1n1cc(C)c(N)nc1=O` (stereo not given in full) as the compound, how does the ED50 (Mus musculus [1]) read?
**A.** The ED50 was 9.5 mg/kg.

**Q.** What about the Activity (Mus musculus [2]) of the same compound?
**A.** Its Activity is “Non-toxic”.

**Q.** And the Activity (Mus musculus [3])?
**A.** The Activity was “Non-toxic”.

**Q.** What about the Activity (Mus musculus [4]) of the same compound?
**A.** The Activity was “Non-toxic”.

**Q.** What about the Activity (Mus musculus [5]) of the same compound?
**A.** Its Activity is “Non-toxic”.

**Q.** What about the Activity (Mus musculus [6]) of the same compound?
**A.** Its Activity is “Non-toxic”.

**Q.** What about the Activity (Mus musculus [7]) of the same compound?
**A.** The Activity was “Non-toxic”.

**Q.** What about the Activity (Mus musculus [8]) of the same compound?
**A.** Its Activity is “Non-toxic”.

**Q.** And the Activity (Mus musculus [9])?
**A.** Its Activity is “Non-toxic”.

**Q.** What about the Activity (Mus musculus [10]) of the same compound?
**A.** Its Activity is “Non-toxic”.

**Q.** What about the Activity (Mus musculus [11]) of the same compound?
**A.** The Activity was “Non-toxic”.

**Q.** What about the Activity (Mus musculus [12]) of the same compound?
**A.** Its Activity is “Non-toxic”.

**Q.** And the Activity (Mus musculus [13])?
**A.** Its Activity is “Non-toxic”.

**Q.** And the Activity (Mus musculus [14])?
**A.** The Activity was “Non-toxic”.

**Q.** What about the Tm (Mus musculus [15]) of the same compound?
**A.** The Tm was 67.9 °C.

**Q.** And the IC50 (bEND)?
**A.** Its IC50 is 6.2 nM.

**Q.** What about the ED50 (Mus musculus [16]) of the same compound?
**A.** The ED50 was 36 mg/kg.

**Q.** And the Activity (Mus musculus [17])?
**A.** The Activity was “Active”.

**Q.** What about the Activity (Mus musculus [18]) of the same compound?
**A.** Its Activity is “Active”.

**Q.** What about the Activity (Mus musculus [19]) of the same compound?
**A.** Its Activity is “Active”.
